Laboratory results published in ChEMBL document CHEMBL5724801, “EUbOPEN Chemogenomics Library - Multiplex” (2024).
Where “and” joins values, the source holds several entries; their conditions need not be identical. Equal values may be shown once.

Assays:
[1] = tested on: U2OS; experiment: Multiplex assay against U2OS; type: toxicity, cell-based; conditions: human
Method in brief: (§1)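 With compound added, live cells were imaged on a CQ1 microscope at 37°C and 5% CO2; staining with Hoechst33342, BioTracker Green Microtubule Cytoskeleton Dye, MitoTracker Red and Annexin V Alexa Fluor 680 had been done at seeding. The CellPathfinder machine-learning gating scheme split cells into Hoechst high-intensity objects or normal cells, normal cells into healthy, pyknosed or fragmented nuclei, and pyknosed cells into mitotic or apoptotic. The tubulin, mitochondrial-mass and membrane-permeability phenotypes are per cents of healthy-nucleus cells.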

[2] = tested on: HEK-293T; experiment: Multiplex assay against HEK293T; type: toxicity, cell-based; conditions: human; method in brief: as §1
[3] = 24 h, 1 µM, compound concentration 1 uM
[4] = 24 h, 10 µM, compound concentration 10 uM
[5] = 48 h, 1 µM, compound concentration 1 uM
[6] = 48 h, 10 µM, compound concentration 10 uM
[7] = 12 h, 1 µM, compound concentration 1 uM
[8] = 12 h, 10 µM, compound concentration 10 uM

## CC(C)[C@H](C(=O)Nc1ccc(C(=O)NO)cc1)c1ccccc1 [AR-42]
[1]; [3]
  Total Cell Count: 444 and 189
[1]; [4]
  Population Apoptotic (%): 38.59% and 30.67%
  Population Fragmented Nuclei (%): 5.97% and 3.36%
  Population Healthy Nuclei (%): 39.1% and 46.31%
  Population Hoechst High Intensity Objects (%): 0%
  Population Membrane Permeable-Phenotype (%): 3.82% and 5.8%
  Population Mitochondria Different-Phenotype (%): 0% and 2.9%
  Population Mitotic Cells (%): 61.41% and 69.33%
  Population Normal (%): 100%
  Population Pyknosed Nuclei (%): 54.93% and 50.34%
  Population Tubulin-Different-Phenotype (%): 6.87% and 8.7%
  Total Cell Count: 335 and 149
[1]; [5]
  Population Apoptotic (%): 73.08% and 85.05%
  Population Fragmented Nuclei (%): 10.42% and 6.52%
  Population Healthy Nuclei (%): 25.06% and 35.33%
  Population Hoechst High Intensity Objects (%): 0.25% and 0%
  Population Membrane Permeable-Phenotype (%): 14.85% and 23.08%
  Population Mitochondria Different-Phenotype (%): 0% and 10.77%
  Population Mitotic Cells (%): 26.92% and 14.95%
  Population Normal (%): 99.75% and 100%
  Population Pyknosed Nuclei (%): 64.52% and 58.15%
  Population Tubulin-Different-Phenotype (%): 30.69% and 30.77%
  Total Cell Count: 404 and 184
[1]; [6]
  Population Apoptotic (%): 83.05% and 91.57%
  Population Fragmented Nuclei (%): 2.34% and 3.4%
  Population Healthy Nuclei (%): 38.46% and 40.14%
  Population Hoechst High Intensity Objects (%): 0% and 0.68%
  Population Membrane Permeable-Phenotype (%): 18.26% and 44.07%
  Population Mitochondria Different-Phenotype (%): 0% and 1.69%
  Population Mitotic Cells (%): 16.95% and 8.43%
  Population Normal (%): 100% and 99.32%
  Population Pyknosed Nuclei (%): 59.2% and 56.46%
  Population Tubulin-Different-Phenotype (%): 34.78% and 18.64%
  Total Cell Count: 299 and 148
[2]; [7]
  Population Apoptotic (%): 11.9% and 3.88%
  Population Fragmented Nuclei (%): 1.31% and 2.38%
  Population Healthy Nuclei (%): 54.83% and 20.83%
  Population Hoechst High Intensity Objects (%): 0% and 0.59%
  Population Membrane Permeable-Phenotype (%): 0.95% and 0%
  Population Mitochondria Different-Phenotype (%): 22.38% and 11.43%
  Population Mitotic Cells (%): 88.1% and 96.12%
  Population Normal (%): 100% and 99.41%
  Population Pyknosed Nuclei (%): 43.86% and 76.79%
  Total Cell Count: 383 and 169
[2]; [8]
  Population Apoptotic (%): 11.02% and 12.75%
  Population Fragmented Nuclei (%): 2.96% and 3.72%
  Population Hoechst High Intensity Objects (%): 0.37% and 0%
  Population Membrane Permeable-Phenotype (%): 0% and 3.12%
  Population Mitotic Cells (%): 88.98% and 87.25%
  Population Normal (%): 99.63% and 100%
  Population Pyknosed Nuclei (%): 43.7% and 79.26%
  Population Tubulin-Different-Phenotype (%): 5.56% and 9.38%
  Total Cell Count: 271 and 188
[2]; [3]
  Population Apoptotic (%): 31.4% and 16.41%
  Population Fragmented Nuclei (%): 3.26% and 2.2%
  Population Healthy Nuclei (%): 63.86% and 27.47%
  Population Hoechst High Intensity Objects (%): 0%
  Population Membrane Permeable-Phenotype (%): 0.43% and 0%
  Population Mitochondria Different-Phenotype (%): 22.55% and 10%
  Population Mitotic Cells (%): 68.6% and 83.59%
  Population Normal (%): 100%
  Population Pyknosed Nuclei (%): 32.88% and 70.33%
  Population Tubulin-Different-Phenotype (%): 18.3% and 14%
  Total Cell Count: 368 and 182
[2]; [4]
  Population Apoptotic (%): 25.32% and 20.83%
  Population Fragmented Nuclei (%): 1.5% and 2.78%
  Population Healthy Nuclei (%): 68.8% and 30.56%
  Population Hoechst High Intensity Objects (%): 0% and 0.55%
  Population Membrane Permeable-Phenotype (%): 1.09% and 1.82%
  Population Mitochondria Different-Phenotype (%): 14.21% and 14.55%
  Population Mitotic Cells (%): 74.68% and 79.17%
  Population Normal (%): 100% and 99.45%
  Population Pyknosed Nuclei (%): 29.7% and 66.67%
  Population Tubulin-Different-Phenotype (%): 2.73% and 3.64%
  Total Cell Count: 266 and 181
[2]; [5]
  Population Apoptotic (%): 38.66% and 18.09%
  Population Fragmented Nuclei (%): 3.58% and 2.58%
  Population Healthy Nuclei (%): 60.9% and 36.77%
  Population Hoechst High Intensity Objects (%): 1.18% and 0%
  Population Membrane Permeable-Phenotype (%): 0.49% and 3.51%
  Population Mitochondria Different-Phenotype (%): 58.33% and 29.82%
  Population Mitotic Cells (%): 61.34% and 81.91%
  Population Normal (%): 98.82% and 100%
  Population Pyknosed Nuclei (%): 35.52% and 60.65%
  Population Tubulin-Different-Phenotype (%): 21.57% and 47.37%
  Total Cell Count: 339 and 155
[2]; [6]
  Population Apoptotic (%): 22.22% and 36.27%
  Population Fragmented Nuclei (%): 2.93% and 2.55%
  Population Healthy Nuclei (%): 66.95% and 32.48%
  Population Hoechst High Intensity Objects (%): 0.42% and 0%
  Population Membrane Permeable-Phenotype (%): 5% and 3.92%
  Population Mitochondria Different-Phenotype (%): 22.5% and 11.76%
  Population Mitotic Cells (%): 77.78% and 63.73%
  Population Normal (%): 99.58% and 100%
  Population Pyknosed Nuclei (%): 30.13% and 64.97%
  Population Tubulin-Different-Phenotype (%): 9.38% and 15.69%
  Total Cell Count: 240 and 157
